From ChEMBL document CHEMBL3232844, “Synthesis and structure activity relationships of schweinfurthin indoles” (2014)

How the values were obtained:
Assay type in all cases: functional
[1] = test system: SN12C; test: Cytotoxicity against human SN12C cells; details: read-out: pTGI (converted)
Method in brief: (§1)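 Tested in a 60-cell-line human tumor panel screen; the read-out is growth inhibition, reported as GI50 for each cell line.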

[2] = test system: NCI-H460; test: Cytotoxicity against human NCI-H460 cells; method in brief: as §1
[3] = test system: TK-10; test: Cytotoxicity against human TK10 cells
Method in brief: (§2)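 Cell line run as part of the 60-cell-line screening panel; growth inhibition was reported as a GI50 for each line.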

[4] = test system: IGROV-1; test: Cytotoxicity against human IGROV1 cells; method in brief: as §1
[5] = test system: SNB-75; test: Cytotoxicity against human SNB75 cells; method in brief: as §2
[6] = test system: K562; test: Cytotoxicity against human K562 cells; method in brief: as §1
[7] = test system: CAKI-1; test: Cytotoxicity against human Caki1 cells; method in brief: as §1
[8] = test system: HCC 2998; test: Cytotoxicity against human HCC2998 cells; method in brief: as §1
[9] = test system: MDA-MB-231; test: Cytotoxicity against human MDA-MB-231 cells; method in brief: as §1
[10] = test system: SF-268; test: Cytotoxicity against human SF268 cells; method in brief: as §1
[11] = test system: SF-539; test: Cytotoxicity against human SF539 cells; method in brief: as §1
[12] = test system: NCI-H23; test: Cytotoxicity against human NCI-H23 cells; method in brief: as §1
[13] = test system: M14; test: Cytotoxicity against human M14 cells; method in brief: as §1
[14] = test system: HT-29; test: Cytotoxicity against human HT-29 cells; method in brief: as §1
[15] = test system: MOLT-4; test: Cytotoxicity against human MOLT4 cells; method in brief: as §1
[16] = test system: MCF7; test: Cytotoxicity against human MCF7 cells; method in brief: as §1
[17] = test system: SK-MEL-2; test: Cytotoxicity against human SK-MEL-2 cells; method in brief: as §1
[18] = Cytotoxicity against human EKVX cells; method in brief: as §1
[19] = Cytotoxicity against human NCI-ADR-RES cells; method in brief: as §1
[20] = test system: MDA-MB-435; test: Cytotoxicity against human MDA-MB-435 cells; method in brief: as §1
[21] = test system: KM12; test: Cytotoxicity against human KM12 cells; method in brief: as §1
[22] = test system: SF-295; test: Cytotoxicity against human SF295 cells; method in brief: as §1
[23] = read-out: pLC50 (the source's name) (converted)

`COc1cc(/C=C/c2cc(O)c3cc[nH]c3c2)cc2c1O[C@]1(C)CC[C@@H](O)C(C)(C)[C@H]1C2` gave a TGI [1] of 67.6 µM, a GI50 [2] of 0.871 µM and a CC50 [2, 23] of 5.37 µM. It also gave a TGI ([2]; read-out: pTGI (converted)) of 2.29 µM, a GI50 [3] of 5.62 µM and an LC50 [3] of over 100 µM. It also gave a TGI ([3]; read-out: pTGI (converted)) of 49 µM, a GI50 [4] of 2.29 µM and a CC50 [4, 23] of 60.3 µM. It also gave a TGI ([4]; read-out: pTGI (converted)) of 10.2 µM, a GI50 [5] of 0.269 µM and a CC50 [5, 23] of over 100 µM. It also gave a TGI ([5]; read-out: pTGI (converted)) of 4.57 µM, a GI50 [6] of 0.708 µM and a CC50 [6, 23] of over 100 µM. For the same compound, the TGI ([6]; read-out: pTGI (converted)) was 20.4 µM, the GI50 [7] was 0.741 µM and the LC50 [7] was 20.9 µM. It also gave a TGI ([7]; read-out: pTGI (converted)) of 2.29 µM, a GI50 [8] of 2.88 µM and a CC50 [8, 23] of 55 µM. The TGI ([8]; read-out: pTGI (converted)) was 14.5 µM, the GI50 [9] was 1.82 µM and the LC50 [9] was over 100 µM. It also gave a TGI ([9]; read-out: pTGI (converted)) of 20.9 µM, a GI50 [10] of 0.794 µM and a CC50 [10, 23] of over 100 µM. The TGI ([10]; read-out: pTGI (converted)) was 34.7 µM, the GI50 [11] was 0.257 µM and the TGI ([11]; read-out: pTGI (converted)) was 1.23 µM. It also gave a GI50 [12] of 1.7 µM, a CC50 [12, 23] of 61.7 µM and a TGI ([12]; read-out: pTGI (converted)) of 8.13 µM. It also gave a GI50 [13] of 0.676 µM, a CC50 [13, 23] of 6.17 µM and a TGI ([13]; read-out: pTGI (converted)) of 2.19 µM. It also gave a GI50 [14] of 0.708 µM, a CC50 [14, 23] of 93.3 µM and a TGI ([14]; read-out: pTGI (converted)) of 4.07 µM. It also gave a GI50 [15] of 0.309 µM, a CC50 [15, 23] of 75.9 µM and a TGI ([15]; read-out: pTGI (converted)) of 1.78 µM. It also gave a GI50 [16] of 1.29 µM, an LC50 [16] of 51.3 µM and a TGI ([16]; read-out: pTGI (converted)) of 20.4 µM. The GI50 [17] was 1.12 µM, the CC50 [17, 23] was 31.6 µM and the TGI ([17]; read-out: pTGI (converted)) was 7.24 µM. The GI50 [18] was 3.47 µM, the CC50 [18, 23] was 91.2 µM and the TGI ([18]; read-out: pTGI (converted)) was 27.5 µM. It also gave a GI50 [19] of 2.57 µM, a CC50 [19, 23] of over 100 µM and a TGI ([19]; read-out: pTGI (converted)) of 33.9 µM. It also gave a GI50 [20] of 0.933 µM, a CC50 [20, 23] of 85.1 µM and a TGI ([20]; read-out: pTGI (converted)) of 11.2 µM. It also gave a GI50 [21] of 0.457 µM, a CC50 [21, 23] of 9.55 µM and a TGI ([21]; read-out: pTGI (converted)) of 1.86 µM. The GI50 ([22]; read-out: GI50) was 0.23 µM, the GI50 ([22]; read-out: pGI50 (converted)) was 0.234 µM and the CC50 [22, 23] was 6.03 µM. It also gave a TGI ([22]; read-out: pTGI (converted)) of 1 µM.
